Activity calls are given as the source filed them. The rule behind the calls is not given here.
Experiments:
HeLa [1] = assay: Growth inhibition of human HeLa cells after 48 hrs by MTT assay in presence of 100 uM ZnCl2; assay type: functional
In short: (§1)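 Cells seeded at 5 × 10³/well and allowed 24 h to attach, then exposed to compound (DMSO stock) or vehicle for 48 h in 10% FBS DMEM at 37 °C, 5% CO₂. MTT (2 mg/mL in PBS) added for a further 2 h; formazan dissolved in DMSO and read at 570 nm. Inhibition = (1 − At/Ac) × 100. GI₅₀ interpolated from dose-response curves; mean ± SEM of 4–6 experiments; top concentration 40 μM.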

HeLa [2] = assay: Stimulation of reactive oxygen species in human HeLa cells at 10 uM in presence of 10 uM CuCl2 after 1 hr by dihydroethidium dye based fluorescence assay; assay type: functional, cell-based
In short: (§2)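 HeLa cells grown in DMEM with 10% FBS, 2 mM glutamine, penicillin/streptomycin at 37 °C, 5% CO2. Compound given with CuCl2, with or without tempol 1 mM; 0.5% DMSO control, untreated blank. Dihydroethidium 5 µmol/L loaded 30 min, PBS wash, epifluorescence microscopy; four separate cultures, two to six coverslips each.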

[3] = Growth inhibition of human CE81T cells after 48 hrs by MTT assay in presence of 10% FBS supplemented DMEM medium; assay type: functional; in short: as §1
HeLa [4] = assay: Growth inhibition of human HeLa cells after 48 hrs by MTT assay in presence of 50 uM ZnCl2; assay type: functional; in short: as §1
HeLa [5] = assay: Growth inhibition of human HeLa cells after 48 hrs by MTT assay in presence of 1 uM CuCl2; assay type: functional; in short: as §1
HeLa [6] = assay: Growth inhibition of human HeLa cells after 48 hrs by MTT assay in presence of 10 uM CuCl2; assay type: functional; in short: as §1
[7] = Growth inhibition of human SKHep cells after 48 hrs by MTT assay in presence of 10% FBS supplemented DMEM medium; assay type: functional; in short: as §1
HeLa [8] = assay: Growth inhibition of human HeLa cells after 48 hrs by MTT assay in presence of 50 uM CuCl2; assay type: functional; in short: as §1
HeLa [9] = assay: Growth inhibition of human HeLa cells after 48 hrs by MTT assay in presence of 10% FBS supplemented DMEM medium; assay type: functional; in short: as §1
[10] = Growth inhibition of human BT-483 cells after 48 hrs by MTT assay in presence of 10% FBS supplemented DMEM medium; assay type: functional; settings: BT-483, 48 h; in short: as §1
[11] = Activation of JNK phosphorylation in human HeLa cells at 1 uM in presence of 10 uM CuCl2 after 24 hrs by Western blot; assay type: cell-based
In short: (§3)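 HeLa cells grown in DMEM with 10% FBS, 2 mM glutamine and penicillin/streptomycin at 37 °C, 5% CO₂. Treated cells were lysed and the extracts run on Western blot. Membranes were blocked overnight at 4 °C in TBST/5% non-fat milk. Probed with phospho- and total ERK1/2, p38 and JNK antibodies, then anti-mouse or anti-rabbit IgG (1:10,000, 1 h, RT), with ECL detection.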

HeLa [12] = assay: Induction of apoptosis in human HeLa cells assessed as accumulation at subG1 phase at 1 uM in presence of 10 uM CuCl2 and 10 uM caspase inhibitor z-VAD after 24 hrs using propidium iodide staining by flow cytometry; assay type: functional
In short: (§4)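 HeLa cells exposed 24 h to test agent; controls were 0.5% DMSO and untreated cells. Optional additions were CuCl₂ 10 μM, tempol 1 mM or z-VAD. Cells were fixed in 80% ethanol and held at −20 °C. They were then stained 30 min at room temperature in the dark with PI 0.08 mg/mL, 0.1% Triton X-100 and RNase A 0.2 mg/mL in PBS. Subdiploid (sub-G1) fraction was quantified by flow cytometry as % of all events.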

[13] = biological target: T1, MAP kinase p38 (Homo sapiens) (UniProt O15264+Q15759+Q16539+P53778); assay: Activation of p38 phosphorylation in human HeLa cells at 1 uM in presence of 10 uM CuCl2 after 24 hrs by Western blot; assay type: cell-based; in short: as §3
[14] = biological target: T1, MAP kinase p38 (Homo sapiens); assay: Activation of p38 phosphorylation in human HeLa cells at 1 uM in presence of 10 uM CuCl2 after 48 hrs by Western blot
HeLa [15] = assay: Induction of apoptosis in human HeLa cells assessed as accumulation at subG1 phase at 2 uM after 24 hrs using propidium iodide staining by flow cytometry; assay type: functional; in short: as §4
HeLa [16] = assay: Activation of ERK phosphorylation in human HeLa cells at 1 uM in presence of 10 uM CuCl2 after 48 hrs by Western blot; assay type: cell-based; in short: as §3
HeLa [17] = assay: Activation of ERK phosphorylation in human HeLa cells at 1 uM in presence of 10 uM CuCl2 after 24 hrs by Western blot
HeLa [18] = assay: Stimulation of reactive oxygen species in human HeLa cells at 1 uM in presence of 5 uM CuCl2 after 1 hr by dihydroethidium dye based fluorescence assay; assay type: functional, cell-based; in short: as §2
HeLa [19] = assay: Activation of ERK phosphorylation in human HeLa cells at 1 uM in presence of 10 uM CuCl2 after 48 hrs by Western blot
[20] = Activation of JNK phosphorylation in human HeLa cells at 1 uM in presence of 10 uM CuCl2 after 24 hrs by Western blot
HeLa [21] = assay: Induction of apoptosis in human HeLa cells assessed as accumulation at subG1 phase at 1 uM in presence of 10 uM CuCl2 and 1 mM tempol after 24 hrs using propidium iodide staining by flow cytometry; assay type: functional; in short: as §4
[22] = biological target: T1, MAP kinase p38 (Homo sapiens); assay: Activation of p38 phosphorylation in human HeLa cells at 1 uM in presence of 10 uM CuCl2 after 24 hrs by Western blot
[23] = Activation of JNK phosphorylation in human HeLa cells at 1 uM in presence of 10 uM CuCl2 after 48 hrs by Western blot; assay type: cell-based; in short: as §3
[24] = biological target: T1, MAP kinase p38 (Homo sapiens); assay: Activation of p38 phosphorylation in human HeLa cells at 1 uM in presence of 10 uM CuCl2 after 48 hrs by Western blot; assay type: cell-based; in short: as §3
[25] = Activation of JNK phosphorylation in human HeLa cells at 1 uM in presence of 10 uM CuCl2 after 48 hrs by Western blot
HeLa [26] = assay: Induction of apoptosis in human HeLa cells assessed as accumulation at subG1 phase at 1 uM in presence of 10 uM CuCl2 after 24 hrs using propidium iodide staining by flow cytometry; assay type: functional; in short: as §4
HeLa [27] = assay: Activation of ERK phosphorylation in human HeLa cells at 1 uM in presence of 10 uM CuCl2 after 24 hrs by Western blot; assay type: cell-based; in short: as §3
HeLa [28] = assay: Induction of apoptosis in human HeLa cells assessed as accumulation at subG1 phase at 1 uM after 24 hrs using propidium iodide staining by flow cytometry; assay type: functional; in short: as §4
SKHep = assay: Growth inhibition of human SKHep cells at 40 uM after 48 hrs by MTT assay in presence of 10% FBS supplemented DMEM medium; assay type: functional, cell-based; in short: as §1
CE81T = assay: Growth inhibition of human CE81T cells at 40 uM after 48 hrs by MTT assay in presence of 10% FBS supplemented DMEM medium; assay type: functional, cell-based; in short: as §1
BT-483 = assay: Growth inhibition of human BT-483 cells at 40 uM after 48 hrs by MTT assay in presence of 10% FBS supplemented DMEM medium; assay type: functional, cell-based; in short: as §1

| GI50 (HeLa [1]) [nM] | GI50 (HeLa [4]) [µM] | GI50 (HeLa [5]) [µM] | GI50 (HeLa [6]) [µM] | GI50 (HeLa [8]) [µM] | GI50 (HeLa [9]) [µM] | SMILES | GI50 [3] [µM] | GI50 [7] [µM] | GI50 [10] [µM] | other results |
| --- | --- | --- | --- | --- | --- | --- | --- | --- | --- | --- |
| 2100 | 5.6 | 6.1 | 5.3 | 4.4 | 18.6 | CCN(CC)CCCC(C)Nc1ccnc2cc(Cl)ccc12 (stereo unspecified) [CHLOROQUINE] | 23.4 | 9.5 | 10.2 | Activity (HeLa [2]): Active |
| 260 | 0.48 | 0.65 | 0.25 | 0.06 | 0.71 | Cc1ccc(S(=O)(=O)N2CCN(Cc3cc([N+](=O)[O-])c4cccnc4c3O)CC2)cc1 | 5.9 | 14.6 | 1.9 | Activity [11]: Active; Activity (HeLa [12]): 1.58%; Activity [13]: Active; Activity [14]: Active; Activity (HeLa [15]): 18.57%; Activity (HeLa [16]): Active; Activity (HeLa [17]): Active; Activity (HeLa [18]): Active; Activity (HeLa [19]): Active; Activity [20]: Active; Activity (HeLa [21]): 1.34%; Activity [22]: Active; Activity [23]: Active; Activity [24]: Active; Activity [25]: Active; Activity (HeLa [26]): 17.5%; Activity (HeLa [27]): Active; Activity (HeLa [28]): 6.77% |
| 20100 | 29.7 | 40.1 | 28.4 | 22.6 | 38.6 | O=S(=O)(c1ccccc1)N1CCN(Cc2ccc3ccccc3c2O)CC1 | – | – | – | GI50 (SKHep): inactive; GI50 (CE81T): inactive; GI50 (BT-483): inactive |

From ChEMBL document CHEMBL1152609, “Synthesis and pharmacological exploitation of clioquinol-derived copper-binding apoptosis inducers triggering reactive oxygen species generation and MAPK pathway activation” (2009)
